# Yeast life ext – compounds extending yeast replicative lifespan, primary screen, S. cerevisiae, OD615; S. cerevisiae growth with nicotinamide; deaD strain in restrictive glucose medium; inhibition of the nicotinamide effect, % at 10 µM; 130,000 tested, 0.68% active;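 active = inhibition above a set limit, placed 3 SD over the median of all compounds, cut at about 26% in these data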;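 note: 0% = nicotinamide-treated wells and 100% = cells grown without nicotinamide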
#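 Material: Modified budding yeast, DeaD strain | Medium: Restrictive glucose medium | Probe or stimulus: 1.5 mM nicotinamide | Dosing: Single dose 10 µM compound, 0.25% DMSO | Times: 48 h at 30 °C | Technique: OD615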
# RAM network inh – inhibitors of the yeast RAM network, primary screen, dse1pr::URA3 reporter, 5-FOA selection. S. cerevisiae dse1pr::URA3 reporter, 5-FOA growth OD615, 2 d; analog-sensitive cbk1-as2 kinase mutant strain. inhibition, % at 50 µM. 190,000 tested, 1.8% active;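 active = inhibition above a set limit, 3 SD over mean compound inhibition, cut at about 8.4% in these data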;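 note: 0% = DMSO-only wells with no growth and 100% = 10 µM 1-NA-PP1 full growth; inhibition rescues growth on 5-FOA so higher OD means more RAM inhibition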
# TNAP inh noacc – human TNAP enzyme inhibitors, primary screen, biochemical, luminescent, no phosphate acceptor, uHTS; 200,000 tested, 0.26% active; AID 1012, 2008; purified TNAP, CDP-star luminescence, 30 min; Alkaline phosphatase, tissue-nonspecific isozyme (Homo sapiens), P05186; inhibition, % at 20 µM;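 active = tissue-nonspecific alkaline phosphatase inhibition above about 50% at 20 µM in the single-dose screen, limit read from the data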;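 note: 0% = DMSO negative control and 100% = EDTA positive control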
# Target sequence (P05186 whole entry, looked up): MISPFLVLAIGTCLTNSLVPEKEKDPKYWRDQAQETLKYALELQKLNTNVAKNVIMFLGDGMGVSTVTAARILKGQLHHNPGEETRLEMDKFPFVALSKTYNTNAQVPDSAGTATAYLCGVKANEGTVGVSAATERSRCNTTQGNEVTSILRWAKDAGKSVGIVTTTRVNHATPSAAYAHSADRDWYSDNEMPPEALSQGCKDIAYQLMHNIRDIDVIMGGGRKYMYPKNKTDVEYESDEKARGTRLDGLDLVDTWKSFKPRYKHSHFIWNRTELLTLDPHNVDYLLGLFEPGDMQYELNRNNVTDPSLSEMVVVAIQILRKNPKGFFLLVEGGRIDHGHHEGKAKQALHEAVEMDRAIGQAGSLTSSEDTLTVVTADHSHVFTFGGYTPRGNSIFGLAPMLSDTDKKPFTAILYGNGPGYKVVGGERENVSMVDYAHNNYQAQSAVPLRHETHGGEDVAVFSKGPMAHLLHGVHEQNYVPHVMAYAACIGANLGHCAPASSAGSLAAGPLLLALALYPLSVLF
# TNAP inh hi DEA – human TNAP enzyme inhibitors, primary screen, biochemical, luminescent, high phosphate acceptor level, uHTS; Alkaline phosphatase, tissue-nonspecific isozyme (Homo sapiens), P05186; purified TNAP, CDP-star luminescence, 1 M DEA; inhibition, % at 20 µM; 200,000 tested, 0.03% active;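 active = over 50% inhibition of tissue-nonspecific alkaline phosphatase at 20 µM in the single-dose screen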;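 note: plate controls were DMSO wells for no effect and EDTA-quenched wells as full inhibition for full effect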
# TNAP act hiacc – TNAP activators at high phosphate acceptor level, primary screen, biochemical, luminescence, uHTS; Alkaline phosphatase, tissue-nonspecific isozyme (Homo sapiens), P05186; purified TNAP, CDP-star luminescence, 1 M DEA, 30 min; stronger effect = higher value; 0 = EDTA background, 1 = DMSO-only activity; activation factor at 20 µM; 200,000 tested, under 10 active; AID 1136, 2008;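 active = activation factor at least 2 at 20 µM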
#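 Control set: EDTA negative control, DMSO positive control / Assay system: human TNAP / Quantity: TNAP 1/800 final / Evaluation: TNAP activation factor scaled between EDTA and DMSO control wells / Measured by: luminescent substrate turnover signal / Compound dosing: one dose, 20 µM / Times: 30 min enzyme reaction at room temperature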
# Yeast growth inh – growth inhibitors of yeast BB579 in restrictive medium, primary screen, yeast lifespan-shortening project, S. cerevisiae; inhibition, % at 10 µM; OD615, 48 h; 140,000 tested, 0.51% active; AID 804, 2007;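 active = inhibition above a set limit, 3 SD over the mean compound inhibition, cut at about 44% in these data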
#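 controls = amphotericin B 10 µg/mL, positive | assay system = DeaD yeast strain BB579 | schedule = 48 h compound exposure at 30 °C after 4 h preincubation | detection = OD615 turbidity measurement | medium = restrictive CSMM-D medium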
# Active calls of the source: *; nt = not tested or not shown. In the library only some 2.8% were active in any assay of this set; here they are far more common.
SMILES,Yeast life ext,RAM network inh,TNAP inh noacc,TNAP inh hi DEA,TNAP act hiacc,Yeast growth inh
CCCn1c(Nc2nc3ccccc3n2C)nc2ccccc21,-30,0,-8,-5,1.1,90*
c1ccc(-n2ncc3c2ncn2cnnc32)cc1,-28,3,76*,9,0.9,3
Cc1ccnc(NC(c2cccnc2)c2ccc3cccnc3c2O)c1 (stereo unspecified),nt,0,-20,-6,1.1,nt
Cc1ccc(S(=O)(=O)CCC(=O)OCC(=O)c2ccc(C)c(C)c2)cc1,6,11*,-10,-3,1,-33
COc1ccc(NC(=O)COC(=O)C2CCC(C(C)(C)C)CC2)c([N+](=O)[O-])c1 (stereo unspecified),2,11*,-10,0,1,-10
Clc1ccc2nc(SCc3nnc(-c4ccccc4)o3)[nH]c2c1,-14,2,-9,-6,1.1,-37
CCCOc1ccc(/C(O)=C2/C(=O)C(=O)N(c3cc(C)on3)C2c2ccc(C(=O)OC)cc2)cc1 (stereo unspecified),-28,11*,-1,2,1,2
O=C(CN(c1ccccc1)S(=O)(=O)c1ccccc1)NCCSc1nc2ccccc2s1,-21,8,-6,-1,1,-4
O=C(CCCSc1nnnn1-c1cccc2ccccc12)c1ccc(F)cc1,-1,9.4*,-6,-1,1,-32
CCc1cc2c3c(c(=O)oc2cc1O)CCCC3,-10,1,-9,-2,1,-7
Cc1nn(-c2ccccc2)c(C)c1/C=N/NC(=O)c1cc(-c2ccc(Br)s2)[nH]n1,-11,2,44,2,1,-59
CC(C)c1ccc(NC(=O)c2cccc(Br)c2)cc1,nt,1,-8,-6,1.1,nt
CCN1C(=O)/C(=C2\SC(=S)N(CCCOC)C2=O)c2ccccc21,-5,9.5*,17,6,0.9,-29
CCc1cc2c(=O)c(-c3nc4ccccc4[nH]3)coc2cc1OC(=O)N1CCOCC1,18,11*,6,-4,1,-23
COc1ccccc1/C=C/C(=O)c1ccc(Cl)cc1,-6,0,-8,-2,1,-39
CCNC(=O)NC(=O)C(C)OC(=O)CCS(=O)(=O)c1ccc(C)cc1 (stereo unspecified),nt,0,6,-3,1,nt
Cc1ccc(O)c(NC(=S)NC(=O)CC(C)C)c1,-3,2,-8,0,1,-15
O=C(O)CNC(=O)/C(=C\c1ccc2c(c1)OCO2)NC(=O)c1ccc(Br)cc1,nt,2,-10,2,1,nt
COC(=O)CSc1nc(N)c(C#N)c(-c2ccco2)c1C#N,-9,4,-6,0,1,-14
CCOC(=O)Cc1csc(NC(=S)NC(=O)c2ccc(C)cc2)n1,-1,9.7*,15,6,0.9,-9
N#Cc1c(-c2ccco2)cc(C2CC2)nc1SCC(=O)c1ccccc1,-10,8.7*,-10,-1,1,-29
Cc1ncsc1C(=O)N1N=C2/C(=C/c3ccccc3)CCCC2C1c1ccccc1 (stereo unspecified),-15,4,3,-7,1.1,-16
COc1cc(/C=C/C(=O)CC(=O)/C=C/c2ccc(O)c(OC)c2)ccc1O,-1,8.7*,44,53*,0.5,-6
O=C(CCCn1c(SCC(=O)c2ccc(Cl)cc2)nc2ccccc2c1=O)NCc1ccco1,11,8.5*,8,-3,1,-38
O=C(/C=C/c1cccc([N+](=O)[O-])c1)c1cccs1,28*,3,-10,3,1,-10
SMILES,Yeast life ext,RAM network inh,TNAP inh noacc,TNAP inh hi DEA,TNAP act hiacc,Yeast growth inh
CCc1ccc(C2c3[nH]c4ccccc4c3CCN2C(=O)c2cc(C)nn2C)cc1 (stereo unspecified),nt,2,-42,-11,1.1,nt
Cc1ccc(C)n1-c1sc2c(c1C#N)CCCC2,nt,10*,-5,2,1,-38
COc1ccc(/C(=N\O)c2ncc(C(F)(F)F)cc2Cl)cc1,-15,1,-17,-6,1.1,-30
COc1ccc([N+](=O)[O-])cc1NC(=O)CSCc1ccc(Br)cc1,-2,11*,-14,1,1,-41
CCc1nnc(NC(=O)CSc2nnc(Cc3ccccc3)n2-c2ccccc2)s1,-4,2,-8,-5,1,-31
COc1ccc(CNC(=O)CCSc2nc(-c3ccc4c(c3)OCO4)cc(C(F)(F)F)n2)cc1,nt,5,-4,-7,1.1,-41
COc1cc(/C=N/NC(=O)c2[nH]nc3c2CCc2ccccc2-3)ccc1O,-4,2,66*,-5,1.1,-56
CCC(Sc1nc2c(cnn2-c2ccc(Cl)cc2)c(=O)[nH]1)C(=O)OC (stereo unspecified),3,4,4,0,1,-17
C=CCOc1ccc2c(c1)c(S(=O)(=O)c1ccc(C)cc1)cn2COC,-6,9.9*,-10,-5,1.1,-40
O=C(/C=C/c1ccc(N2CCCCC2)c([N+](=O)[O-])c1)c1ccc(O)cc1,nt,8.6*,15,21,0.8,nt
O=C(O)CCCCCn1c(SCC(=O)Nc2ccc(F)cc2)nc2ccsc2c1=O,nt,6,-9,-1,1,nt
CCCc1cc(-c2n[nH]c(=S)n2CC)cs1,nt,-1,-4,-2,1,nt
O=C(O)CCC(=O)Nc1ccccc1C(=O)N1CCN(c2ccc(Cl)cc2)CC1,nt,1,-4,-5,1,nt
CCc1ccc2nc(N3C(=O)C(O)=C(C(=O)c4ccco4)C3c3cccs3)sc2c1 (stereo unspecified),45*,4,0,-1,1,-65
COC(=O)c1ccccc1NC(=S)N(Cc1ccc2c(c1)OCO2)Cc1cc2cc(OC)ccc2[nH]c1=O,8,8.5*,-2,-3,1,-43
Cc1ccc(C(=O)c2ccc(C)cc2)cc1,nt,0,8,-3,1,nt
Cc1nn(-c2ccccc2C(=O)O)c(=O)c2ccccc12,-5,3,-1,-5,1,-55
CCCCOC(=O)c1ccc(NC(=S)NC(=O)c2c(Cl)cnn2CC)cc1,-8,8,10,8,0.9,-41
COc1ccc(-n2c(C)cc(/C=C3\C(=O)NN(c4ccccc4)C3=O)c2C)cc1,6,5,0,9,0.9,-41
CC(=O)c1ccc(-n2c(CCC(=O)O)ccc2-c2cccs2)cc1,-27,9.7*,-9,-1,1,-37
Cc1ccc(-c2cc(C(=O)NCCc3ccccn3)c3ccccc3n2)c(C)c1,-4,1,-17,-1,1,-9
CCn1nc(C)c(C2C(C#N)=C(N)OC3=C2C(=O)CC(C)(C)C3)c1C (stereo unspecified),-4,1,-8,-7,1.1,2

# Compound activity: PubChem, several laboratories
